Consider 91 compounds from PubChem BioAssay AID624467 (The Scripps Research Institute Molecular Screening Center, 2012).

“And” between values parts separate entries of the source, which are not always exact repeats. Identical values can stand only once. In all, about 360,000 compounds went through this assay and about 3,600 (1%) were called active.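 The calls were made as follows: active = activation above the mean activation of all test compounds in the run plus 3 SD (cut at about 38% in these data); inactive = the rest.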 This excerpt belongs to a sample that is enriched for actives.

Trace amine-associated receptor 1 (Homo sapiens), sequence (Q96RJ0 whole entry, looked up): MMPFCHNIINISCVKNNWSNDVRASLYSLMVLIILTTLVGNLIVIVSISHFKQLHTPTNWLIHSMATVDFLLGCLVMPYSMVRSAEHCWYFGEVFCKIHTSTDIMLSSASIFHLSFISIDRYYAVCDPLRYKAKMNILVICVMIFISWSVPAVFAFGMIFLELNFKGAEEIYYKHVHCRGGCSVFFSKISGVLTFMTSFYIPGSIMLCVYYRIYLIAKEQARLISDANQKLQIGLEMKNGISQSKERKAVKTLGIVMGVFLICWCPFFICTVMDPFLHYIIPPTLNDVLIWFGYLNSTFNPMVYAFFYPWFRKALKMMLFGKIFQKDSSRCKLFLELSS

In the assay the target is Trace amine-associated receptor 1 (Homo sapiens) (UniProt Q96RJ0). As to the kind of experiment: human TAAR1 agonists, primary screen, Fluo-8 calcium fluorescence, CHO RD-HGA16 cells (AID 624467). As to conditions: CHO RD-HGA16 TAAR1, Fluo-8 calcium fluorescence; at 3 µM; stronger effect = higher value; vehicle wells 0%, saturating PEA agonist 100%. An outline of the steps: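 Repeats: no replicates (n 1) | Material: CHO-derived RD-HGA16 cells with stable Gα16 and human TAAR1 | Technique: Kinetic Fluo-8 calcium fluorescence | Schedule: 17-24 h seeding, 75 min 37 °C dye, 30 min RT | Evaluation: % activation from peak over basal fluorescence ratio, DMSO-to-PEA scaled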
`CC(=O)N(CC(O)CO)c1c(I)c(C(=O)NCC(O)CO)c(I)c(C(=O)NCC(O)CO)c1I` (stereo unspecified): the activation was 0.12% (inactive).

In the case of `Cc1ccccc1-c1nc(CS(=O)(=O)CC(=O)N2CCc3ccccc3C2)c(C)o1`, the activation was 45.5% (active).

For `Cn1cnc2c1c(=O)n(Cc1c(Cl)cccc1Cl)c(=O)n2C`, the activation is 1.55% (inactive).

On to `Cc1cc(=O)[nH]c(Nc2cccc(Br)c2)n1`, for which the activation was 26.1% (inactive).

As for `COc1ccc(C(CNC(=O)c2cccc(S(=O)(=O)Nc3ccccc3Cl)c2)N2CCOCC2)cc1` (stereo unspecified), the activation was -1.44% (inactive).

For the compound `O=C1CC(c2ccccc2)CC(O)=C1C=NCCN1CCOCC1` (stereo unspecified), the activation is 2.73% (inactive).

For the compound `Cc1nn(C)cc1N1C(=O)c2cccc3c(N)ccc(c23)C1=O`, the activation is 83.9% (active).

Consider `COc1ccccc1CCn1cnc(-c2ccccc2)c1C(C)C`, for which the activation is 8.43% (inactive).

Take `CCCOc1ccc(N2C(=O)CC(N(CCc3ccc(S(N)(=O)=O)cc3)C(C)=O)C2=O)cc1` (stereo unspecified): the activation is 1.5% (inactive).

On to `c1ccc2c(NC3C4CC5CC(C4)CC3C5)nc(N3CCOCC3)nc2c1` (stereo unspecified), for which the activation is 28.9% (inactive).

As for `COc1ccccc1N1CCN(C(=O)c2cc(=O)c3cc(C)cc(C)c3o2)CC1`, the activation was 0.2% (inactive).

Turning to `CC(=O)c1ccc(S(=O)(=O)NCC2CCN(C(=O)C(=O)c3cccs3)CC2)cc1`, the activation was 6.58% (inactive).

On to `CCCn1nc2cc(C(=O)NCc3ccccc3)ccc2c1OCC`, for which the activation is 3.65% (inactive).

For the compound `CCOc1ccccc1C(=O)N1CCC[C@@H]1C(=O)N1CCC[C@H]1C(=O)NCc1ccccc1`, the activation was -0.21% (inactive).

As for `CC(C)(C)n1ncc2c(=O)n(Cc3ccc(Cl)cc3)cnc21`, the activation is 11.1% (inactive).

As to `C/C(CC(=O)Nc1cccc(C(F)(F)F)c1)=N\NC(=O)C(=O)NCC(C)C`, the activation is 4.66% (inactive).

As for `CCOC(=O)N(C)c1c(CC)nc2c(OCc3ccccc3C(=O)OC)cccn12`, the activation was 0.97% (inactive).

As for `Cn1c(=O)c2c(ncn2CCc2ccccc2)n(C)c1=O`, the activation was 2.07% (inactive).

`CCc1ccc(-c2nn(-c3ccccc3)cc2CSC(=N)N)cc1`: the activation was 99.3% (active).

As for `Nc1cccc2c1C(=O)N(Cc1nnc(-c3ccccc3Br)o1)C2=O`, the activation was 75.4% (active).

As for `COc1cccc(CNC(=O)c2nnn(CC(=O)Nc3cc(Cl)ccc3C)c2N)c1`, the activation is 2.23% (inactive).

For `CC(=O)NC(=S)NNC(=O)c1ccc(Br)cc1`, the activation is 6.34% (inactive).

Turning to `COc1cccc(-c2cnc(OC(C)(C)C)nc2OC(C)(C)C)c1`, the activation is 47.4% (active).

Take `CCCCCc1c(-c2cccc(Br)c2)ncn1CCc1ccccc1OC`: the activation is 50.1% (active).

With `CCCCc1c(-c2ccc(Cl)cc2)ncn1CCc1ccccc1OC`, the activation is 54.2% (active).

Consider `CSc1ccc(CCNC(=O)CS(=O)(=O)Cc2nc(-c3ccccc3F)oc2C)cc1`, for which the activation was 2.41% (inactive).

In the case of `Cc1ccc(C2(C)NC(=O)N(CC(=O)N3CC(=O)Nc4ccccc43)C2=O)cc1` (stereo unspecified), the activation was 1.06% (inactive).

As for `OC(c1ccccc1)(c1ccccc1)C1CCN(CCCOc2ccccc2)CC1`, the activation is 23.6% (inactive).

In the case of `O=S(=O)(NCCc1ccccc1)c1ccccc1`, the activation is 15.9% (inactive).

For `COc1ccccc1Cc1c(-c2ccc(F)cc2)nc2ccc(C)cn12`, the activation was 0.01% (inactive).

In the case of `COc1ccc(Cl)cc1C(=O)NNC(=O)c1nc2nc(C)cc(C)n2n1`, the activation is -0.4% (inactive).

As to `CC(C)c1ccc(NC(=O)Cn2ncc3ccccc32)cc1`, the activation is 1.09% (inactive).

As to `CCN(c1ccccc1)S(=O)(=O)c1cccc(C(=O)NCc2ccccc2CN2CCOCC2)c1`, the activation is 5.65% (inactive).

With `CCc1ccc(NC(=O)Nc2ccncc2)cc1`, the activation was 30.2% (inactive).

Turning to `COc1cccc(CNc2nc(NCc3ccccc3OC)nc3ccsc23)c1`, the activation was 3.04% (inactive).

Consider `NC(=O)c1cc(-c2cccnc2)nc2ccc(Br)cc12`, for which the activation was 0.6% (inactive).

Take `COc1ccc2[nH]c(=O)c(CN(Cc3nnnn3CCc3ccccc3)CC3CCCO3)cc2c1` (stereo unspecified): the activation is 11.8% (inactive).

For the compound `O=C1Nc2ccccc2C1=NN=Cc1ccco1`, the activation is 0.51% (inactive).

Turning to `O=C(NNC(=S)Nc1ccc(Br)cc1Cl)c1ccco1`, the activation was 3.5% (inactive).

As to `Cc1cccc(NC(=O)C(C)N2C(=O)C3C4CC(C(Br)C4Br)C3C2=O)c1` (stereo unspecified), the activation was 49.9% (active).

For `NC(=O)C1=C[C@@H](c2csc3ccccc23)C[C@@H](OCc2ccc(CO)cc2)O1`, the activation is 22.2% (inactive).

With `COc1ccc(Cn2c(-c3ccc(Cl)cc3)c[n+]3ccccc23)cc1`, the activation was 12.9% (inactive).

Turning to `NC(c1ccccc1)c1csc(NC(=O)Nc2cccc(C(F)(F)F)c2)n1` (stereo unspecified), the activation was 57% (active).

As for `O=C(C(=O)N1CCC(CNS(=O)(=O)Cc2ccccc2)CC1)c1cc2ccccc2o1`, the activation was 3.18% (inactive).

As for `CCOC(=O)Cc1csc(NC(NC(=O)OCC)(C(F)(F)F)C(F)(F)F)n1`, the activation is 11.4% (inactive).

As to `CNC(=O)CSc1nnc(CCc2ccccc2)n1-c1ccccc1`, the activation is 5.04% (inactive).

As to `S=C(Nc1cccc(Br)c1)N1CCn2cccc2C1c1cccnc1` (stereo unspecified), the activation was 11.1% (inactive).

On to `CN1C(=O)/C(=N/OC(=O)c2ccccc2Br)c2ccccc21`, for which the activation was 2.86% (inactive).

For `CC(C)[C@H](NC(=O)N1CCn2c1nc1ccccc12)C(=O)NC1CC1`, the activation was 1.88% (inactive).

With `CCN1C(=O)N[C@@H]2C[C@H](C(=O)N3CCCC3)[C@H](C)[C@H](c3ccccc3)C[C@@H]21`, the activation is 0.86% (inactive).

In the case of `NC(Cc1ccc(F)cc1)c1csc(Nc2nncc3ccccc23)n1` (stereo unspecified), the activation is 35.4% (inactive).

As for `Nc1c(C(=O)Nc2ccc3c(c2)OCCO3)nnn1Cc1ccccc1`, the activation is 0.57% (inactive).

Turning to `COC(=O)c1cc2c(c3c4cc(F)ccc4n(S(=O)(=O)c4ccccc4)c13)C(=O)N(Cc1ccccc1OC)C2`, the activation is 0.14% (inactive).

For the compound `COc1ccc(N(C)C(=O)C2CCN(S(=O)(=O)c3cccc4nsnc34)CC2)cc1`, the activation was 2.99% (inactive).

As for `COc1ccc(NS(=O)(=O)c2ccc(NC(=S)NC(=O)CC(C)C)cc2)cc1`, the activation was 42.2% (active).

In the case of `O=C(NCCCN1CCCCC1)c1ccc2c(c1)NC(=O)C(N1CCOCC1)S2` (stereo unspecified), the activation is 3.95% (inactive).

With `O=C(Cn1cncn1)N/N=C/c1c2ccccc2cc2ccccc12`, the activation is 6.44% (inactive).

For `Cc1ccsc1C(=O)NNC(=O)COc1ccc(Br)cc1`, the activation is 1.12% (inactive).

For `O=C(COc1ccc(F)cc1Br)NCC1COc2ccccc2O1` (stereo unspecified), the activation is -1.29% (inactive).

`O=C(CCNC(=O)Cn1ccc2ccccc2c1=O)NCCC1=CCCCC1`: the activation was 1.79% (inactive).

In the case of `S=C(NCCc1ccccc1)N1CCn2cccc2C1c1ccncc1` (stereo unspecified), the activation was 96.1% (active).

`CC(C)[C@H](NC(=O)N1CCn2c1nc1ccccc12)C(=O)NCCc1ccccc1`: the activation is 38.9% (active).

On to `O=C(NS(=O)(=O)c1cccs1)[C@H]1O[C@@H](n2ccc(=O)[nH]c2=O)[C@H](O)[C@@H]1O`, for which the activation was 0.38% (inactive).

For `O=S(=O)(c1ccc(Br)c2ccccc12)N1CCOCC1`, the activation was 3.96% (inactive).

As for `CN1CCCc2nc(-c3ccccc3)ccc21`, the activation was 1.31% (inactive).

As to `COc1ccc(N(C(=O)CNC(=O)c2ccco2)C(C(=O)NCC2CCCO2)c2ccccc2)cc1Cl` (stereo unspecified), the activation was 14% (inactive).

As for `NC(=O)C1CCN(C(=O)c2cn(-c3ccccc3)nc2-c2cccnc2)CC1`, the activation was 1.55% (inactive).

For the compound `Cc1ccc(NC(=S)Nc2ncccc2C)c(C)c1`, the activation is -3.17% (inactive).

As for `CCCc1ccc(OCC(=O)NNC(=S)NC(=O)c2ccco2)cc1`, the activation is 83.4% (active).

As for `COc1ccccc1Cc1c(-c2ccc(Cl)cc2)nc2c3ccccc3ccn12`, the activation is 0.7% (inactive).

Turning to `CC(C)(C)NC(=O)NC(=O)COC(=O)Cc1ccc(Cl)cc1Cl`, the activation was -2.34% (inactive).

In the case of `CCCN1C(=O)C(Cc2nc3ccccc3c(=O)n2-c2ccccc2)c2cc(C)ccc21` (stereo unspecified), the activation is 13.8% (inactive).

With `O=C(NC1CCCC1)C(c1ccc(Cl)cc1)N(C(=O)c1csnn1)C1CC1` (stereo unspecified), the activation is 2.16% (inactive).

As to `O=c1c2cc(Br)ccc2nc(-c2cccc(Cl)c2)n1O`, the activation is 51.9% (active).

`O=C(CCCN=C1NS(=O)(=O)c2ccccc21)OCC(=O)c1ccc(F)c(F)c1`: the activation was 86.8% (active).

In the case of `O=C1N[C@@H](c2ccccc2)COC(=O)[C@H](Cc2ccc(F)cc2)C/C=C\C[C@@H]1CC(=O)N(CCO)Cc1ccccc1`, the activation was 18.8% (inactive).

Consider `CCOC(=O)CNC(=O)N(C)[C@H]1C[C@H]2c3[nH]c4c(-c5ccc6c(c5)OCO6)cccc4c3CCN2C(=O)[C@H]1[C@H](C)O`, for which the activation is 11.6% (inactive).

On to `COc1ccc(CNC(=O)c2ccc(-c3cccnc3)c3ccoc23)cc1OC`, for which the activation was 19.1% (inactive).

Turning to `CC1(C(=O)NS(=O)(=O)c2cccc(F)c2)CCN1C(=O)c1cccc2ccccc12` (stereo unspecified), the activation was -0.17% (inactive).

As for `COc1ccccc1N(CC(=O)NC1CCCC1)C(=O)C1(C)CC(=O)N=C2C=CC(C)=CN21` (stereo unspecified), the activation is 2.01% (inactive).

As for `O=S1(=O)c2c(cccc2N2CCCC2)O[C@H](COCc2ccccc2)CN1C1CC1`, the activation was 0.87% (inactive).

For the compound `Nc1[nH]c(C(=O)c2ccccc2)c(-c2ccc(Cl)cc2Cl)c1C(=O)c1ccccc1`, the activation is 1.29% (inactive).

As for `COc1ccc(C(=O)NNC(=S)NC(=O)c2ccccc2)cc1`, the activation was 130% (active).

On to `COc1ccc(C(=O)OCC(=O)NCC2CCCO2)cc1[N+](=O)[O-]` (stereo unspecified), for which the activation is -0.84% (inactive).

On to `CN[C@H]1C[C@H]2c3[nH]c4c(-c5ccccc5)cccc4c3CCN2C(=O)[C@H]1[C@H](C)O`, for which the activation is 4.95% (inactive).

As for `Cc1ccc(O)c(/C=N/NC(=O)COc2ccc3c(C)cc(=O)oc3c2)c1`, the activation was 6.72% (inactive).

Turning to `Cc1ccc(NC(=O)CN2C(=O)NC(C)(c3ccc(Cl)cc3)C2=O)c(Br)c1` (stereo unspecified), the activation was 42.4% (active).

As for `CC[C@H](C)[C@H]1CNC(=O)C(=O)N1CC1CCN(CCc2ccc(OC)c(OC)c2)CC1`, the activation was -0.17% (inactive).

For `COc1cc(NC(=O)c2cncc(-c3ccc(C#N)cc3)c2)cc(C(=O)Nc2cccc(C(F)(F)F)c2)c1`, the activation was 7.65% (inactive) and 3.81% (inactive).

With `COc1ccc(SSc2ccc(OC)cc2C(=O)O)c(C(=O)O)c1`, the activation is 3.23% (inactive).

On to `CCCc1nnc(NC(=O)CCC(=O)N2CCN(S(=O)(=O)c3ccc(OC)cc3)CC2)s1`, for which the activation is 4.53% (inactive).
